Laboratory results from ChEMBL document CHEMBL5257157, “Biological evaluation of novel amidino substituted coumarin-benzazole hybrids as promising therapeutic agents” (RSC Med Chem, 2023).

Key:
CAPAN-1 = assay: Antiproliferative activity against human CAPAN-1 cells assessed as inhibition of cell growth incubated for 72 hrs by CellTiter96 Aqueous One Solution cell proliferation assay; format: functional, cell-based; conditions: CAPAN-1, 72 h
[1] = Antiproliferative activity against human DND41 cells assessed as inhibition of cell growth incubated for 72 hrs by CellTiter96 Aqueous One Solution cell proliferation assay; format: functional, cell-based; conditions: DND41, 72 h
K562 = assay: Antiproliferative activity against human K562 cells assessed as inhibition of cell growth incubated for 72 hrs by CellTiter96 Aqueous One Solution cell proliferation assay; format: functional, cell-based; conditions: K562, 72 h
NCI-H460 = assay: Antiproliferative activity against human NCI-H460 cells assessed as inhibition of cell growth incubated for 72 hrs by CellTiter96 Aqueous One Solution cell proliferation assay; format: functional, cell-based; conditions: NCI-H460, 72 h
LN-229 = assay: Antiproliferative activity against human LN-229 cells assessed as inhibition of cell growth incubated for 72 hrs by CellTiter96 Aqueous One Solution cell proliferation assay; format: functional, cell-based; conditions: LN-229, 72 h
HL-60 = assay: Antiproliferative activity against human HL-60 cells assessed as inhibition of cell growth incubated for 72 hrs by CellTiter96 Aqueous One Solution cell proliferation assay; format: functional, cell-based; conditions: HL-60, 72 h
Z-138 = assay: Antiproliferative activity against human Z138 cells assessed as inhibition of cell growth incubated for 72 hrs by CellTiter96 Aqueous One Solution cell proliferation assay; format: functional, cell-based; conditions: Z-138, 72 h
Yellow fever virus = assay: Antiviral activity against Yellow fever virus 17D infected in human Huh-7 cells assessed as inhibition of virus-induced cytopathogenic effect incubated for 3 to 7 days by MTS assay; format: functional, organism-based
[2] = system: Respiratory syncytial virus; assay: Antiviral activity against RSV infected in human HEL 299 cells assessed as inhibition of virus-induced cytopathogenic effect incubated for 3 to 7 days by MTS assay; format: functional, organism-based
Human coronavirus 229E = assay: Antiviral activity against HCoV-229E infected in human HEL 299 cells assessed as inhibition of virus-induced cytopathogenic effect incubated for 3 to 7 days by MTS assay; format: functional, organism-based
Influenza B virus = assay: Antiviral activity against influenza B virus infected in dog MDCK cells assessed as inhibition of virus-induced cytopathogenic effect incubated for 3 to 7 days by MTS assay; format: functional, organism-based
[3] = Antioxidant activity assessed as ABTS radical scavenging activity incubated for 5 mins by absorbance based microplate reader analysis; format: functional
Summary of the method: (§1)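 Pure compounds tested in three colorimetric antioxidant assays, each run alongside the reference BHT. […] ABTS: direct reaction with ABTS•+ radical cation, reported as IC50. DPPH: scavenging of the stable DPPH radical by proton or electron donation, reported as IC50. FRAP: reducing power, expressed as mmolFe2+/mmolC.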

[4] = Antioxidant activity assessed as DPPH radical scavenging activity incubated for 5 mins by absorbance based microplate reader analysis; format: functional; summary of the method: as §1
Influenza A virus [5] = assay: Antiviral activity against influenza virus H1N1 infected in dog MDCK cells assessed as inhibition of virus-induced cytopathogenic effect incubated for 3 to 7 days by MTS assay; format: functional, organism-based
[6] = Antiviral activity against HCoV-NL63 infected in human Huh-7 cells assessed as inhibition of virus-induced cytopathogenic effect incubated for 3 to 7 days by MTS assay; format: functional, cell-based; conditions: Human coronavirus NL63, Huh-7
[7] = Cytotoxicity against dog MDCK cells assessed as inhibition of cell growth incubated for 72 hrs by CellTiter96 Aqueous One Solution cell proliferation assay; format: toxicity, cell-based, Canis lupus familiaris
Influenza A virus [8] = assay: Antiviral activity against influenza virus H3N2 infected in dog MDCK cells assessed as inhibition of virus-induced cytopathogenic effect incubated for 3 to 7 days by MTS assay; format: functional, organism-based
[9] = Antioxidant activity assessed as reduction of Fe3+ complex to Fe2+ analogue by measuring mmolFe2+/mmolc by FRAP assay; format: functional; summary of the method: as §1
Huh-7 = assay: Cytotoxicity against human Huh-7 cells assessed as inhibition of cell growth incubated for 72 hrs by CellTiter96 Aqueous One Solution cell proliferation assay; format: functional
Zika virus = assay: Antiviral activity against Zika virus Mr776 infected in human Huh-7 cells assessed as inhibition of virus-induced cytopathogenic effect incubated for 3 to 7 days by MTS assay; format: functional, organism-based; conditions: Mr776, Huh-7
Human alphaherpesvirus 1 = assay: Antiviral activity against HSV-1 KOS infected in human HEL 299 cells assessed as inhibition of virus-induced cytopathogenic effect incubated for 3 to 7 days by MTS assay; format: functional, organism-based; conditions: Human alphaherpesvirus 1, KOS
Human coronavirus OC43 = assay: Antiviral activity against HCoV-OC43 infected in human HEL 299 cells assessed as inhibition of virus-induced cytopathogenic effect incubated for 3 to 7 days by MTS assay; format: functional, organism-based; conditions: Betacoronavirus 1, HEL 299
[10] = Cytotoxicity against human HEL 299 cells assessed as inhibition of cell growth incubated for 72 hrs by CellTiter96 Aqueous One Solution cell proliferation assay; format: toxicity, cell-based
Sindbis virus = assay: Antiviral activity against Sindbis virus infected in human Huh-7 cells assessed as inhibition of virus-induced cytopathogenic effect incubated for 3 to 7 days by MTS assay; format: functional, organism-based

Row | SMILES | IC50 (CAPAN-1) | IC50 [1] | IC50 (K562) | IC50 (NCI-H460) | IC50 (LN-229) | IC50 (HL-60) | IC50 (Z-138) | EC50 (Yellow fever virus) | EC50 [2] | EC50 (Human coronavirus 229E) | EC50 (Influenza B virus) | IC50 [3] | EC50 (Influenza A virus [5]) | EC50 [6] | CC50 at 72 h [7] | EC50 (Influenza A virus [8]) | CC50 (Huh-7) | EC50 (Zika virus) | EC50 (Human alphaherpesvirus 1) | CC50 at 72 h [10] | also measured
1 | COc1cc([C@@H]2c3cc4c(cc3[C@@H](O[C@@H]3O[C@@H]5CO[C@@H](C)O[C@H]5[C@H](O)[C@H]3O)[C@H]3COC(=O)[C@H]23)OCO4)cc(OC)c1O [ETOPOSIDE] | 1.45 µM | 2.8 µM | 1.77 µM | 3.65 µM | 0.43 µM | 0.42 µM | 0.85 µM | – | – | – | – | – | – | – | – | – | – | – | – | – | –
2 | Cc1ccc2oc(=O)c(-c3nc4cc(C5=NCCCN5)ccc4[nH]3)c(Cl)c2c1 | 71.9 µM | 16.9 µM | > 100 µM | > 100 µM | > 100 µM | 64.2 µM | 48.1 µM | > 100 µM | 64.1 µM | > 100 µM | > 100 µM | 460 µM | > 100 µM | > 100 µM | 77.1 µM | > 100 µM | 78.7 µM | > 100 µM | > 100 µM | > 100 µM | IC50 [4]: 520 µM; Activity [9]: 47.8 mmol/mmol; EC50 (Human coronavirus OC43): 74.2 µM; EC50 (Sindbis virus): > 100 µM
3 | NC(=O)c1ncn([C@@H]2O[C@H](CO)[C@@H](O)[C@H]2O)n1 [RIBAVIRIN] | – | – | – | – | – | – | – | > 250 µM | 10.8 µM | 82.6 µM | 2.8 µM | – | 10.5 µM | > 250 µM | 67 µM | 4 µM | 8.9 µM | > 250 µM | – | > 250 µM | –
4 | CC(N)C12CC3CC(CC(C3)C1)C2 (stereo not drawn) [RIMANTADINE] | – | – | – | – | – | – | – | – | – | – | > 100 µM | – | 5 µM | – | > 100 µM | 0.05 µM | – | – | – | – | –
5 | CCN(CC)c1ccc2cc(-c3nc4ccc(C5=NCCN5)cc4s3)c(=O)oc2c1 | 80.6 µM | 10.2 µM | 65.5 µM | > 100 µM | > 100 µM | > 100 µM | 11.3 µM | > 100 µM | > 100 µM | > 100 µM | > 100 µM | 2190 µM | > 100 µM | > 100 µM | 64.2 µM | > 100 µM | 54.2 µM | > 100 µM | 47.9 µM | > 100 µM | Activity [9]: 2.84 mmol/mmol; EC50 (Human coronavirus OC43): 69.7 µM; EC50 (Sindbis virus): > 100 µM
6 | O=c1oc2ccc(Br)cc2c(Cl)c1-c1nc2cc(C3=NCCN3)ccc2[nH]1 | 29.9 µM | 6.2 µM | 9.7 µM | > 100 µM | 40.9 µM | 49.6 µM | 6.4 µM | > 100 µM | > 100 µM | > 100 µM | > 100 µM | 260 µM | 16.2 µM | > 100 µM | 59 µM | > 100 µM | 2.3 µM | > 100 µM | > 100 µM | 51.6 µM | IC50 [4]: 130 µM; Activity [9]: 130 mmol/mmol; EC50 (Human coronavirus OC43): > 100 µM; EC50 (Sindbis virus): > 100 µM
7 | O=c1oc2ccc(Br)cc2c(Cl)c1-c1nc2cc(C3=NCCCN3)ccc2[nH]1 | 54.2 µM | 49.2 µM | 59.5 µM | > 100 µM | > 100 µM | > 100 µM | 52.1 µM | 11.2 µM | 73.5 µM | > 100 µM | 9 µM | 360 µM | 43.8 µM | > 100 µM | > 100 µM | 51 µM | > 100 µM | 9.4 µM | > 100 µM | > 100 µM | IC50 [4]: 110 µM; Activity [9]: 95.1 mmol/mmol; EC50 (Human coronavirus OC43): 78 µM; EC50 (Sindbis virus): 59 µM
8 | CCC(CC)COC(=O)[C@H](C)N[P@](=O)(OC[C@H]1O[C@@](C#N)(c2ccc3c(N)ncnn23)[C@H](O)[C@@H]1O)Oc1ccccc1 [REMDESIVIR] | – | – | – | – | – | – | – | 6.2 µM | 0.03 µM | 0.06 µM | – | – | – | 0.03 µM | – | – | > 10 µM | 0.7 µM | – | > 10 µM | EC50 (Human coronavirus OC43): 0.06 µM; EC50 (Sindbis virus): > 10 µM
9 | CCN(CC)c1ccc2cc(-c3nc4cc(C5=NCCCN5)ccc4[nH]3)c(=O)oc2c1 | 66.7 µM | 10.8 µM | 63.5 µM | > 100 µM | 97 µM | 63.8 µM | 67.3 µM | 72.6 µM | 73.3 µM | > 100 µM | > 100 µM | 110 µM | > 100 µM | > 100 µM | 43.4 µM | > 100 µM | > 100 µM | 77.7 µM | > 100 µM | > 100 µM | IC50 [4]: 610 µM; Activity [9]: 28.8 mmol/mmol; EC50 (Human coronavirus OC43): > 100 µM; EC50 (Sindbis virus): > 100 µM
10 | O=c1[nH]c(=O)n([C@H]2C[C@H](O)[C@@H](CO)O2)cc1/C=C/Br [BRIVUDINE] | – | – | – | – | – | – | – | – | – | – | – | – | – | – | – | – | – | – | 0.05 µM | > 100 µM | –
11 | Cc1cc(C(C)(C)C)c(O)c(C(C)(C)C)c1 [BUTYLATED HYDROXYTOLUENE] | – | – | – | – | – | – | – | – | – | – | – | 180 µM | – | – | – | – | – | – | – | – | IC50 [4]: 25 µM
12 | CC(=O)N[C@H]1[C@H]([C@H](O)[C@H](O)CO)OC(C(=O)O)=C[C@@H]1NC(=N)N [ZANAMIVIR] | – | – | – | – | – | – | – | – | – | – | 0.05 µM | – | 0.1 µM | – | > 100 µM | 16.8 µM | – | – | – | – | –
